Test results reported in ChEMBL document CHEMBL1123282, “Antiinflammatory activity of substituted 6-hydroxypyrimido[2,1-f]purine-2,4,8(1H,3H,9H)-triones. Atypical nonsteroidal antiinflammatory agents” (J Med Chem, 1986).

Tested on: Rattus norvegicus
Assay: compound was tested in vivo for antiinflammatory activity against rats by RPAR(reverse passive Arthus reaction) synovitis method
Type: functional
How it was run: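 Lewis rats dosed orally 1 h before iv BSA (2.28 mg) and intraarticular rabbit anti-BSA (0.54 mg) into one knee, saline into the other; dosed orally again at 3 h. Total dose counted. At about 17 h, subpatellar tissue with synovium weighed; Δ weight between the two knees taken as the response. Compared with lesion controls by ANOVA.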

Cn1c(=O)c2c(nc3n(Cc4ccccc4)c(=O)/c(=C/O)c(=O)n23)n(C)c1=O
Inhibition: 14%
